Measured values: PubChem BioAssay
The source made the active and inactive calls.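 Rule for the calls, unless noted: active = viability at or under a set limit in both replicates, limit being median viability minus 3 SD (cut at about 48% in these data, passing the limit was not always enough); inconclusive = at or under the limit in just one replicate; inactive = at or above the limit in both replicates.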

Columns and labels:
[1] = Her2 expression decrease, cell viability multiplex – SKBR3 breast tumor cells, AlphaScreen, ATP viability, primary screen (AID 461;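 active = Her2 level under about 52% in both replicate screens, with viability over 70% of control, limit read from the data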;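 for Her2 level: lower value means less Her2 protein in the cells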;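 for viability: percent of carrier control wells set as 100% viability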); conditions: SKBR3 Her2 protein level, 18-24 h, measured here: SKBR3 viability, ATP luminescence, at 10 µM
[2] = molecular target: Receptor tyrosine-protein kinase erbB-2 (Homo sapiens) (UniProt P04626); assay: as above; conditions: 18-24 h, at 10 µM, stronger effect = lower value
Sequence of Receptor tyrosine-protein kinase erbB-2 (Homo sapiens) (P04626 whole entry, looked up): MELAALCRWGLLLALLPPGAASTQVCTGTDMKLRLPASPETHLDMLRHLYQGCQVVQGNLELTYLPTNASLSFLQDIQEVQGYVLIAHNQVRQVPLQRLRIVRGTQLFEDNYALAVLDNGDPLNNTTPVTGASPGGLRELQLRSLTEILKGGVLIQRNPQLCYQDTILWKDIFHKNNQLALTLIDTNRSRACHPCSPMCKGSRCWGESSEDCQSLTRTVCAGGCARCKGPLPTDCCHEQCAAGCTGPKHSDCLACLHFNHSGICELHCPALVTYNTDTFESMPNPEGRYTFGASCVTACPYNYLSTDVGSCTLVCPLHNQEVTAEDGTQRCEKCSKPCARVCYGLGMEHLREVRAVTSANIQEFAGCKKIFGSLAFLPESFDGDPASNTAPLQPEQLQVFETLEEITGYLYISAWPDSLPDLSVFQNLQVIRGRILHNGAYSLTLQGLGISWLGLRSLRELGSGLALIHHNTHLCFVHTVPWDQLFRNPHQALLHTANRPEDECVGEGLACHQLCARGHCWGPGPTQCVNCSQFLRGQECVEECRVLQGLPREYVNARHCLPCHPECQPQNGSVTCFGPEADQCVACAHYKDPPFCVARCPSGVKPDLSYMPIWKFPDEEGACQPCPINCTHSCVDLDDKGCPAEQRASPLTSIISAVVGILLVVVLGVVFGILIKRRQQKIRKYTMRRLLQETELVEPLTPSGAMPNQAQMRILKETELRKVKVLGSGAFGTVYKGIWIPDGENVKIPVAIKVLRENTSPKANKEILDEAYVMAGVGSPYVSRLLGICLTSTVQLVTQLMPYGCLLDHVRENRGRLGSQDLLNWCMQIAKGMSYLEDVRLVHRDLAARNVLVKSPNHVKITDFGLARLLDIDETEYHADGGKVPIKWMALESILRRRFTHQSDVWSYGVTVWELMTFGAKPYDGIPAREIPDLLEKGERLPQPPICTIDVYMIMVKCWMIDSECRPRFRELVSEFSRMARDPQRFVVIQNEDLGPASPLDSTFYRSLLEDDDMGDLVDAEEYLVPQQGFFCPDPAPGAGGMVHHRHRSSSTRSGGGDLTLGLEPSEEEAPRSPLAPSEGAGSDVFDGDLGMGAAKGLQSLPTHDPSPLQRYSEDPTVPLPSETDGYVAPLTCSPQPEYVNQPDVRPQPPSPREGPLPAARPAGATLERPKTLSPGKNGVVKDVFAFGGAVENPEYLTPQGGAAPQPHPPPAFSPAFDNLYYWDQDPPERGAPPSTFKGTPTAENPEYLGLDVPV

[3] = reduced viability of SK-BR-3 breast cancer cells – cell-based, 24 h, human, pilot screen (AID 572;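 active = viability at or below 10% of carrier control in both of two separate runs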;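 note: compound exposure lasted between 18 and 24 h rather than exactly 24 h; 100% = carrier-treated control wells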); conditions: SK-BR-3 viability, CellTiter-Glo luminescence, at 10 µM, stronger effect = lower value
[4] = HUVEC growth inhibition – cell-based, human, primary screen (AID 575;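 active = viability at or below 30% in both replicate assays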;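 note: 100% = median of untreated cell wells with 0.1% DMSO on each plate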); conditions: HUVEC proliferation, CellTiter-Glo luminescence, 72 h; at 10 µM; stronger effect = lower value
Outline: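 system = HUVEC primary cells | amount = 1250 cells/well | buffer or medium = supplemented EBM, 2% fetal bovine serum | dosing = single-point 10 µM, DMSO 0.1% final | times = 72 h compound incubation | detection = CTG luminescence | read-out = % viability relative to median vehicle-well signal on each plate | control set = vehicle and MePR control wells | format = collagen-coated 384-well format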

[5] = H69AR cell proliferation blockers – human, duplicate replicates, primary screen (AID 580); conditions: H69AR lung tumor cells viability, ATP luminescence, 72 h; at 10 µM; stronger effect = lower value;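 note: 100% = mean luminescence of untreated wells and 0% = no signal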
[6] = MRP1 drug-resistance reversers in H69AR cells – cell-based, doxorubicin co-treatment, pilot screen (AID 601;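 active = viability loss from added drug above about 55%, and viability with drug at most 40%, in both replicates, limit read from the data, passing the limit was not always enough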); conditions: CellTiter-Glo, 72 h, at 10 µM; for differential viability (reversal): stronger effect = higher value
[7] = yeast transport mutant growth inhibition pilot in 384-well plates, post-Golgi transport modulator project (AID 636; in the data active = inhibition above about 31%); conditions: absorbance 615 nm, about 18 h, stronger effect = higher value
[8] = growth suppression of yeast trafficking mutant, preliminary HTS, modulators of trafficking downstream of Golgi apparatus project, 1536-format plate, OD 615 nm (AID 637; in the data active = inhibition above about 30%); conditions: yeast transport mutant growth, absorbance 615 nm, 18 h; stronger effect = higher value
[9] = H69AR cells + 2 uM doxorubicin, measured here: viability with 2 uM doxorubicin, stronger effect = lower value
[10] = H69AR cells, compound alone cytotoxicity

Compound | viability [1] | Her2 level [2] | viability [3] | viability [4] | viability [5] | differential viability (reversal) ([6]; H69AR cells + 2 uM doxorubicin) | viability [6, 9] | viability [6, 10] | inhibition [7] | inhibition [8]
CC(=O)Nc1ccc(NC(=O)C(C)Oc2ccccc2F)cc1 (stereo not given) | 102% | 102% (inactive) | 102% (inactive) | 113% (inactive) | 103% (inactive) | 18.8% (inactive) | 84% | 103% | -5.97% (inactive) | -2.22% (inactive)
Cc1sc2nc(SCC(=O)NCc3ccco3)n(CCc3ccccc3)c(=O)c2c1C | 102% | 86.5% (inactive) | 102% (inactive) | 58.3% (inactive) | 40% (active) | -14.2% (inactive) | 54.2% | 40% | -6.27% (inactive) | 0.82% (inactive)
Cc1ccc2[nH]c(=O)c(CN(CCCO)S(=O)(=O)c3c(C)ccc4nsnc34)cc2c1 | 91% | 92.5% (inactive) | 91% (inactive) | 95.1% (inactive) | 96.8% (inactive) | 4.04% (inactive) | 92.8% | 96.8% | -1.18% (inactive) | -4.44% (inactive)
COc1ccc(C(=O)CN2C(=O)NC3(CCCc4ccccc43)C2=O)cc1OC (stereo not given) | 98% | 84.5% (inactive) | 98% (inactive) | 95.6% (inactive) | 88.6% (inactive) | 10.9% (inactive) | 77.7% | 88.6% | -1.87% (inactive) | 2.42% (inactive)
CCCc1cc(=O)n2[nH]cnc2n1 | 104% | 102% (inactive) | 104% (inactive) | 110% (inactive) | 100% (inactive) | 3.53% (inactive) | 96.6% | 100% | -6.22% (inactive) | 0.67% (inactive)
Cn1c(=O)c(C(=S)NC(=O)C2CC2)c(N)n(Cc2ccccc2)c1=O | 70.5% | 74.5% (inactive) | 70.5% (inactive) | 59.9% (inactive) | 78.1% (inactive) | -6.6% (inactive) | 84.7% | 78.1% | -1.05% (inactive) | -3.65% (inactive)
CC1Cc2ccccc2N1Cc1cc(=O)n2ccsc2n1 (stereo not given) | 102% | 78.5% (inactive) | 102% (inactive) | 80.4% (inactive) | 74.7% (inactive) | -17.9% (inactive) | 92.6% | 74.7% | -2.99% (inactive) | -6.98% (inactive)
COC(=O)/C=c1\sc2ncnn2c1=O | 95% | 97.5% (inactive) | 95% (inactive) | 72.5% (inactive) | 78.7% (inactive) | -3.79% (inactive) | 82.5% | 78.7% | 1.62% (inactive) | 4.92% (inactive)
CCN1CCCC1CNCc1ccc(Cl)cc1Cl (stereo not given) | 92.5% | 116% (inactive) | 92.5% (inactive) | 111% (inactive) | 104% (inactive) | 9.34% (inactive) | 94.4% | 104% | 0.95% (inactive) | 6.83% (inactive)
CC(=O)N1CCc2cc(S(=O)(=O)CCC(=O)N3CCN(C(=O)c4ccco4)CC3)ccc21 | 99% | 88.5% (inactive) | 99% (inactive) | 104% (inactive) | 98.2% (inactive) | 10.1% (inactive) | 88.1% | 98.2% | -5.47% (inactive) | 2.95% (inactive)
O=C(CCCn1c(=S)[nH]c2cc3c(cc2c1=O)OCO3)N1CCN(c2ccccc2F)CC1 | 77% | 95% (inactive) | 77% (inactive) | 68% (inactive) | 83.7% (inactive) | -9.88% (inactive) | 93.6% | 83.7% | -4.32% (inactive) | -2.95% (inactive)
Cc1ccc2[nH]c(=O)c(C(c3nnnn3CCc3ccccc3)N3CCOCC3)cc2c1 (stereo not given) | 86% | 87.5% (inactive) | 86% (inactive) | 76.9% (inactive) | 100% (inactive) | 12.1% (inactive) | 87.8% | 100% | -5.95% (inactive) | -0.49% (inactive)
CN(C)c1cccc(NC(=O)CCc2ccccc2)c1 | 86% | 90% (inactive) | 86% (inactive) | 89.9% (inactive) | 94.5% (inactive) | -7.99% (inactive) | 102% | 94.5% | -5.89% (inactive) | 2.38% (inactive)
Cc1cc(NC(=O)CSc2nnc(C3CC3)n2C)no1 | 91% | 80% (inactive) | 91% (inactive) | 92.4% (inactive) | 100% (inactive) | 0.235% (inactive) | 100% | 100% | -0.53% (inactive) | -2.91% (inactive)
O=C1NCCCc2c1no[n+]2[O-] | 100% | 103% (inactive) | 100% (inactive) | 84.1% (inactive) | 104% (inactive) | 4.5% (inactive) | 99.2% | 104% | -0.13% (inactive) | -3.71% (inactive)
COc1ccc(-c2nnc(SCC(=O)Nc3cc(C)on3)n2C)cc1OC | 101% | 90% (inactive) | 101% (inactive) | 108% (inactive) | 105% (inactive) | 11.9% (inactive) | 92.6% | 105% | -6.22% (inactive) | 4.59% (inactive)
COCCN1CN(S(=O)(=O)c2ccccc2)c2nc3ccccc3nc21 | 101% | 93.5% (inactive) | 101% (inactive) | 109% (inactive) | 98% (inactive) | -2.97% (inactive) | 101% | 98% | -3.95% (inactive) | 13.6% (inactive)
CC1Cc2ccccc2N1C(=O)COC(=O)Cn1nnc(-c2ccccc2)n1 (stereo not given) | 110% | 92.5% (inactive) | 110% (inactive) | 88.5% (inactive) | 81% (inactive) | 7.38% (inactive) | 73.6% | 81% | -5.27% (inactive) | 3.65% (inactive)
CN(Cc1ccccc1)Cc1nc2c([nH]1)c(=O)[nH]c(=O)n2C | 92% | 90.5% (inactive) | 92% (inactive) | 79.2% (inactive) | 90.9% (inactive) | 8.36% (inactive) | 82.6% | 90.9% | -3.6% (inactive) | -1.31% (inactive)
COc1ccc(C2C=C(c3ccccc3)Nc3ncnn32)cc1 (stereo not given) | 92.5% | 94.5% (inactive) | 92.5% (inactive) | 110% (inactive) | 101% (inactive) | 1.29% (inactive) | 100% | 101% | -3.65% (inactive) | 3.65% (inactive)
O=C(CCSc1ccccc1)Nc1ccc(S(=O)(=O)N2CCOCC2)cc1 | 102% | 83.5% (inactive) | 102% (inactive) | 81.2% (inactive) | 104% (inactive) | 12.5% (inactive) | 91.6% | 104% | -9.18% (inactive) | -1.27% (inactive)
CCCC(=O)Nc1ccc(OCC(=O)OC)cc1 | 99.5% | 78.5% (inactive) | 99.5% (inactive) | 89.9% (inactive) | 98.9% (inactive) | 5.34% (inactive) | 93.6% | 98.9% | -3.95% (inactive) | 0.79% (inactive)
O=C1CSC(c2cn(-c3ccccc3)nc2-c2cccs2)N1CC1CCCO1 (stereo not given) | 102% | 90% (inactive) | 102% (inactive) | 71.9% (inactive) | 95.7% (inactive) | -0.73% (inactive) | 96.4% | 95.7% | -2.11% (inactive) | 2.58% (inactive)
CCOc1ccc(OCC)c(NC(=O)C2CCN(S(=O)(=O)c3cnc[nH]3)CC2)c1 | 95.5% | 99% (inactive) | 95.5% (inactive) | 96.2% (inactive) | 111% (inactive) | 11.1% (inactive) | 100% | 111% | -2.37% (inactive) | -2.74% (inactive)
COc1cc(Cn2c(-c3nonc3N)nc3ccccc32)ccc1C | 104% | 71.5% (inactive) | 104% (inactive) | 38.9% (inactive) | 17.8% (active) | -29.2% (inactive) | 47.1% | 17.8% | -3.92% (inactive) | 1.59% (inactive)
COc1cccc(OCCOCCN(C)CCO)c1 | 124% | 124% (inactive) | 124% (inactive) | 84.4% (inactive) | 97.3% (inactive) | 7.71% (inactive) | 89.6% | 97.3% | -4.93% (inactive) | -1.45% (inactive)
CCn1cc(C(=O)OCc2ccc(F)cc2)c(=O)c2ccc(C)nc21 | 104% | 82% (inactive) | 104% (inactive) | 89.3% (inactive) | 79.3% (inactive) | 1.26% (inactive) | 78.1% | 79.3% | -2.27% (inactive) | 0.16% (inactive)
O=C(CCn1c(=O)oc2ccccc21)NCCN1CCc2ccccc2C1 | 77% | 79% (inactive) | 77% (inactive) | 95.2% (inactive) | 94.4% (inactive) | 16% (inactive) | 78.4% | 94.4% | -2.24% (inactive) | 3.02% (inactive)
